# Screens as filed in PubChem.
# The list is not random: actives were taken first. Their share in the collection is about 1.8%.
# Scp1 inh: Scp-1 phosphatase inhibitors, primary screen, biochemical, colorimetric, uHTS; inhibition, % at 20 µM; Carboxy-terminal domain RNA polymerase II polypeptide A small phosphatase 1 (Homo …; Recombinant Scp1, phosphopeptide, malachite green phosphate absorbance; AID 493091, 2011; 340,000 tested, 0.88% active;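 active = inhibition above about 50% at 20 µM, limit read from the data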;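 also: plate controls were DMSO wells with enzyme for no effect and wells lacking enzyme for full effect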
#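 Material: truncated SCP-1 phosphatase (76-261aa) / Buffer or medium: 50 mM Tris acetate pH 5.5, 0.005% Tween-20, 10 mM MgCl2 / Compound dosing: one concentration, 20 µM, with 1.0% DMSO / Incubation: 45 min room-temperature reaction, 5 min colour, 30 min stabiliser / Detection: colorimetric free-phosphate detection, absorbance 630 nm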
# HKDC1 inh: HKDC1 hexokinase inhibitors, primary screen, biochemical, fluorescence, uHTS. Q2TB90. recombinant HKDC1, G6PDH/diaphorase resazurin coupled fluorescence. inhibition, % at 20 µM. 340,000 tested, 0.16% active. AID 493160, 2011;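 active = inhibition above about 35% when tested at 20 µM, limit read from the data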;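 also: plate controls were DMSO wells with enzyme for no effect and DMSO wells lacking enzyme for full effect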
# Target sequence (Q2TB90 whole entry, looked up): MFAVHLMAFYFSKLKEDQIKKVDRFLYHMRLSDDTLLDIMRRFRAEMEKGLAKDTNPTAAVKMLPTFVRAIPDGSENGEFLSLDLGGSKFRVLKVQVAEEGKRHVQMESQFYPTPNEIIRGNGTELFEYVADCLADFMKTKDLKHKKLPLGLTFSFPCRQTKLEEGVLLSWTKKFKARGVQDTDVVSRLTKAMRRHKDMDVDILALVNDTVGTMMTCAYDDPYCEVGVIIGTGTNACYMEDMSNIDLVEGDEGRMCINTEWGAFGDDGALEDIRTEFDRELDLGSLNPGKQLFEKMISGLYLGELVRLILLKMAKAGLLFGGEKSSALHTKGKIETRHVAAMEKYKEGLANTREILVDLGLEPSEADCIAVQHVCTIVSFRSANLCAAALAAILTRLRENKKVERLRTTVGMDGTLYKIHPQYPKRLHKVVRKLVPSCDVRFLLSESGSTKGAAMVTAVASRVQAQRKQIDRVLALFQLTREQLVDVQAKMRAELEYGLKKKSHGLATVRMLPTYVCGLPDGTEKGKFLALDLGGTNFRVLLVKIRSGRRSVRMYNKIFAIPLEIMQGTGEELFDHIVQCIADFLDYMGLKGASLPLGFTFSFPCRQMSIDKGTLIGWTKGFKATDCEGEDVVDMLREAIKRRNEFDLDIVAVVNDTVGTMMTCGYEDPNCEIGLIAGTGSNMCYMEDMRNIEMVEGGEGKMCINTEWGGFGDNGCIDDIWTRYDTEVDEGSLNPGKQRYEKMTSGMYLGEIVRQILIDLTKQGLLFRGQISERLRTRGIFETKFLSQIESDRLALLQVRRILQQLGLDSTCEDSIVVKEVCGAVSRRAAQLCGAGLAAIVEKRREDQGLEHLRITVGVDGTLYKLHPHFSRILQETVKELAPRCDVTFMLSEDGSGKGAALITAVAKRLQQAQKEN
#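 System: Recombinant HKDC1 hexokinase | Amount: HKDC1 at 5 µg/mL | Reagent: Glucose with 1 mM ATP | Doses: Single 20 µM dose | Incubation: Reaction time 90 min, room temperature, protected from light | Signal: Coupled resazurin fluorescence, excitation 525 nm, emission 613 nm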
# SUMO1 PPI mod: modulators of SUMO1 protein-protein interactions, primary screen, biochemical, uHTS. Small ubiquitin-related modifier 1 (Homo sapiens), P63165. SUMO1 binding to a labelled peptide, TR-FRET, 1 h. inhibition, % at 20 µM. 360,000 tested, 0.33% active. AID 602429, 2012; in the data active = inhibition above about 37%
# LMPTP inh: LMPTP phosphatase inhibitors, primary screen, biochemical, fluorescence intensity, uHTS; inhibition, % at 20 µM; 360,000 tested, 0.22% active; Low molecular weight phosphotyrosine protein phosphatase (Homo sapiens), P24666; recombinant LMPTP-A, OMFP fluorogenic substrate;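 active = compounds that cut the enzyme signal by at least half of the control window in the single-dose screen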;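 also: plate controls were DMSO wells with enzyme plus substrate for no effect and substrate without enzyme for full effect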
#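 Material: LMPTP-A; amount: 0.625 nM enzyme; doses: single 20 µM dose; times: reaction 50 min, room temperature, dark; technique: fluorescence intensity of OMFP turnover product; benchmarks: no-enzyme and uninhibited controls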
# DNMT1 inh: human DNMT1 methyltransferase inhibitors, primary screen, biochemical, molecular beacon, fluorescence, HinP1I cleavage, uHTS. inhibition (reported as % activation of signal), % at 10 µM. DNA (cytosine-5)-methyltransferase 1 (Homo sapiens), P26358. AID 588458, 2011. 360,000 tested, 0.83% active; in the data active = inhibition above about 50%
# STEP inh: STEP phosphatase inhibitors, primary screen, biochemical, fluorescence intensity, uHTS; Tyrosine-protein phosphatase non-receptor type 5 (Homo sapiens), P54829; recombinant STEP, OMFP fluorogenic substrate; inhibition, % at 20 µM; 360,000 tested, 0.25% active; AID 588621, 2011;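 active = inhibition at 20 µM, scaled per plate between control wells, above about 37%, limit read from the data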;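 also: 0% = DMSO with enzyme and substrate and 100% = substrate only without enzyme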
#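 Material: STEP (striatal-enriched tyrosine phosphatase) enzyme, cell-free | Medium: 50 mM Bis-Tris pH 6.0 with 2.5 mM DTT and 0.005% Tween 20 | Read-out: Percent inhibition scaled to no-enzyme and uninhibited-enzyme controls, plate-pattern corrected | Signal: Fluorescence read at 480 nm ex / 540 nm em | Times: 20 min reaction, room temperature, in the dark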
# HKDC1 act conf: HKDC1 hexokinase activators, confirmation, biochemical, single concentration; inhibition, % at 20 µM; 740 tested, 14% active; shares compounds with HKDC1 inh; AID 504708, 2011; recombinant HKDC1, G6PDH/diaphorase resazurin fluorescence; active compounds read low;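 active = inhibition at or below a set negative limit, negative inhibition meaning the enzyme was activated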
# * hit, by the source's call; nt = no result shown.
SMILES,Scp1 inh,HKDC1 inh,SUMO1 PPI mod,LMPTP inh,DNMT1 inh,STEP inh,HKDC1 act conf
O=C1OC(c2ccccc2)=N/C1=C/c1cccc(OC(=O)c2cccs2)c1,-11.7,39.4*,1.1,-2.3,15.8,0.2,-8.8
COC(=O)c1ccc(NC(=O)CSc2n[nH]c(-c3ccncc3)n2)cc1,-10.1,36.3*,1.4,-1.2,0.1,-1.2,43.0
CCn1ccnc1CN(C)Cc1nc(CCC(C)C)no1,-5.5,-6.7,2.0,-0.1,-0.5,-3.9,nt
Cc1ccc(S(=O)(=O)N(CC(=O)Nc2cccnc2)c2ccccc2C)cc1,-3.1,7.4,6.1,-1.0,-4.3,0.0,nt
O=C(CSc1nc(-c2ccc(F)cc2)nc2c1Cc1ccccc1O2)Nc1ccc(C(=O)O)cc1,102.1*,44.0*,106.4*,84.7*,94.7*,96.1*,-27.3
COc1ccc(C(CC(=O)c2ccc(C)cc2)C(C#N)C#N)cc1OC (stereo not drawn),-7.6,18.6,5.5,0.5,-7.0,0.1,nt
CC(=O)NC1C(=O)N(CCN2CCOCC2)c2ccc(Cl)cc21 (stereo not drawn),3.6,82.4*,15.8,0.7,-1.9,-11.3,60.6
Cc1noc(C)c1-c1ccc2ncnc(NCC3CCCCN3C)c2c1 (stereo not drawn),-5.8,1.9,-22.5,-4.5,-0.7,2.2,nt
CN(CCc1cnn(C)c1)Cc1nc(CC2CC2)no1,-9.0,-0.8,-0.2,-1.1,-2.4,-2.7,nt
O=C(O)c1ccc(N2C(=O)/C(=C/C=C/c3ccccc3)SC2=S)cc1,-1.7,3.0,3.6,-0.2,17.8,1.9,nt
O=C(NCC1CCCO1)c1ccccc1 (stereo not drawn),-3.6,-5.0,1.1,-0.6,1.6,0.3,nt
COC(=O)c1cc(S(=O)(=O)N2CCOCC2)c(Cl)cc1N1CCOCC1,-6.0,-6.1,1.2,-0.1,-1.0,-2.3,nt
CCOC(=O)c1ccc(NC2=CC(=O)C(=O)c3ccccc32)cc1,24.9,33.2,40.5*,10.1,56.4*,28.4,27.6
O=C(Nc1ccccc1)Nc1nnc(SCc2ccc(Cl)cc2)s1,-4.0,-3.6,0.8,0.2,9.4,-1.7,nt
c1ccc(Nc2cc(Nc3ccccc3)[nH]n2)cc1,0.3,-46.9,4.0,11.2,-18.5,-4.2,-19.6
O=C1C(Cl)=C(N2CCCCC2)C(=O)C(Cl)=C1c1cnc(N2CCCCC2)s1,5.6,70.0*,10.9,16.5,84.0*,7.8,49.4
Cn1nccc1C(=O)N1CCN(c2cccc(Cl)c2)CC1,1.0,38.7*,1.9,0.4,-2.7,3.1,-28.9
CCn1cc(C(=O)NCC(C)C)c(=O)c2cc(F)c(N3CCN(C(=O)c4ccco4)CC3)cc21,1.8,7.7,9.0,1.1,-0.1,-1.7,nt
Cc1ccccc1CN1C(=O)CN(S(C)(=O)=O)CC1(C)C(=O)NC(C)C (stereo not drawn),nt,nt,0.2,-1.1,nt,nt,nt
CC1C/C(=C\c2cccnc2)C(=O)/C(=C/c2cccnc2)C1 (stereo not drawn),-9.3,40.1*,16.3,1.7,48.4,-0.8,22.9
CCN(CC)CCNC(=O)c1ccc(N2CCCCC2)c(NS(=O)(=O)c2ccc(C)cc2)c1,7.1,-10.2,1.8,-3.6,3.3,2.2,nt
Cc1cc(NC(=S)NC(=O)c2ccccc2)ccc1-c1cc2ccccc2oc1=O,-4.4,-47.5,2.1,0.1,24.6,2.5,-13.8
CNc1ccc(Br)cc(C(=O)/C=C/c2ccc(OC)cc2OC)c1=O,11.6,24.8,11.8,24.2,15.7,-1.6,nt
Cc1cc(SCC(=O)N/N=C/c2ccc(O)c(O)c2O)c(C)cc1Br,-14.3,44.5*,3.1,11.5,-12.8,3.2,7.8
Cc1nc([N+](=O)[O-])c(Br)n1CC(=O)c1ccc2ccccc2c1,-6.7,45.7*,-15.5,1.7,8.6,1.1,40.1
SMILES,Scp1 inh,HKDC1 inh,SUMO1 PPI mod,LMPTP inh,DNMT1 inh,STEP inh,HKDC1 act conf
CCCCNC(=O)c1sc(=S)n2c1[nH]c(=O)c1ccc(C(=O)NCCc3ccc(OC)c(OC)c3)cc12,-4.5,47.9*,11.7,-0.1,-10.8,9.3,49.8
Cc1ccc(C(=O)NC(=S)Nc2ccc(-c3ccc(CO)o3)cc2)cc1,-6.5,-11.4,5.9,2.3,-17.7,-0.3,nt
CC(NC(=O)c1cccc(S(=O)(=O)N(C)c2ccccc2)c1)c1cccnc1 (stereo not drawn),-6.8,-1.2,-28.8,-9.9,-3.1,-3.6,nt
O=C(CCCCC(=O)Sc1ccccc1)Sc1ccccc1,-5.4,38.7*,10.0,2.1,17.6,4.4,-4.4
COc1ccc([C@@H]2C[C@H](c3ccccc3)Oc3cc(OC)c(OC)c(OC)c32)cc1,-8.6,36.7*,-0.3,2.9,-7.3,2.6,-0.5
COc1ccccc1Nc1ccc2c(O)cc(S(=O)(=O)O)cc2c1,81.5*,38.0*,91.6*,84.9*,94.5*,97.1*,9.3
COc1ccc(NC(=O)c2cc3ccccc3cc2O)cc1,28.9,38.3*,2.6,4.9,-24.2,1.6,-12.8
O=C1N=C2N(CCN3CCCCC3)c3ccccc3N2/C1=C\c1ccc([N+](=O)[O-])s1,-8.4,-0.3,-24.1,0.7,28.9,-2.4,nt
COc1ccc(CN2CC[C@H]3C=CCc4cccc(c43)C2)cc1,4.1,-3.3,-7.8,-0.7,0.6,-2.4,nt
Cc1ccc(S(=O)(=O)Nc2ccc(C(=O)NCCCn3ccnc3)cc2)cc1[N+](=O)[O-],-4.8,0.3,-10.3,-0.2,-1.1,-0.8,nt
COc1ccc(NC(=O)CSc2ccc(-c3cccnc3)nn2)c(OC)c1,-8.3,31.8,0.9,0.6,-1.3,-0.6,38.8
COc1ccc(S(=O)(=O)N(CC(=O)NCc2ccccn2)Cc2ccccc2)cc1,-4.9,-7.3,4.9,0.4,0.7,-3.1,nt
CCCCC(=O)Nc1cc(OC)c(NC(=O)C2CCCCC2)cc1OC,-14.7,-4.0,-0.3,-1.2,-11.5,-7.0,nt
O=C(NN=Cc1ccc(N2CCOCC2)s1)c1ccc([N+](=O)[O-])cc1,1.5,-19.4,-49.5,2.8,-7.8,4.7,nt
O=C(NCc1ccncc1)C(=O)N/N=C/c1ccc(OCc2ccccc2)cc1,1.9,-58.4,8.1,39.3,38.8,0.5,-16.5
